Where two headings read alike, the source gives them in different places. Where a SMILES comes first, the peptide text is derived from it. [ ]: non-standard residue; d: D form. The star is where a group is joined. Cbz = O=C(OCc1ccccc1)*

Experiment [1] concerns the target T532C-yeast Cdc48 (Saccharomyces cerevisiae, UniProt P25694, T532C). As to the kind of experiment: ATPase activity assay, T532C-yeast Cdc48. The experiment is classed as biochemical.
For experiment [2], the target named is T1, p97 (Homo sapiens, UniProt P55072). As to the kind of experiment: p97 ATPase activity assay. In kind it is biochemical.
T1 sequence (P55072 whole entry): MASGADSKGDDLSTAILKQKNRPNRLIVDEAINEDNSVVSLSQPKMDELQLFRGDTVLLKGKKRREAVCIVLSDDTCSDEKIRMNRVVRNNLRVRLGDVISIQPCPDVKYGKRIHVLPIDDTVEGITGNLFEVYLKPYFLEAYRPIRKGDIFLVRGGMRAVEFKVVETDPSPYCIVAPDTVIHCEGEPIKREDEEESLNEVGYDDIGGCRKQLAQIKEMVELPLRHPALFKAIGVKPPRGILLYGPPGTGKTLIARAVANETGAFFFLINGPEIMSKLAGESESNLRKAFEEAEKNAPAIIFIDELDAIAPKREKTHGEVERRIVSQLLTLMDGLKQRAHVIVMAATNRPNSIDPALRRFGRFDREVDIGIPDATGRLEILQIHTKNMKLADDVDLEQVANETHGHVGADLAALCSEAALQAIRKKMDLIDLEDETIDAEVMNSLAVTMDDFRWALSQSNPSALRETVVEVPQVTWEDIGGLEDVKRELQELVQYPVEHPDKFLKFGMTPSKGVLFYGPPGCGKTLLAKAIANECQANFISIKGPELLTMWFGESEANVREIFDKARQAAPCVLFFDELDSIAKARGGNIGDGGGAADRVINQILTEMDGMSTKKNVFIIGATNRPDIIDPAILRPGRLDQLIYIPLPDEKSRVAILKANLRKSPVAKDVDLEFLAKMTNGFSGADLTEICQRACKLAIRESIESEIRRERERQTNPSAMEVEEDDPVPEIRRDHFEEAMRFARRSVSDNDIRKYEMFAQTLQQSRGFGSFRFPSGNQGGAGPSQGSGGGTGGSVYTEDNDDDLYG
Experiment [3] has as its system p97. The following applies: cited from earlier work.
In experiment [4] the test system is Ub^G76V-GFP. In words: Washout. In kind it is cell-based, human. To be noted: cycloheximide, additional 17 h.
The target in experiment [5] is Hamster NSF (Cricetulus griseus, UniProt P18708). As to the kind of experiment: ATPase activity assay, NSF. In kind it is biochemical.
Chain of Hamster NSF (P18708 whole entry): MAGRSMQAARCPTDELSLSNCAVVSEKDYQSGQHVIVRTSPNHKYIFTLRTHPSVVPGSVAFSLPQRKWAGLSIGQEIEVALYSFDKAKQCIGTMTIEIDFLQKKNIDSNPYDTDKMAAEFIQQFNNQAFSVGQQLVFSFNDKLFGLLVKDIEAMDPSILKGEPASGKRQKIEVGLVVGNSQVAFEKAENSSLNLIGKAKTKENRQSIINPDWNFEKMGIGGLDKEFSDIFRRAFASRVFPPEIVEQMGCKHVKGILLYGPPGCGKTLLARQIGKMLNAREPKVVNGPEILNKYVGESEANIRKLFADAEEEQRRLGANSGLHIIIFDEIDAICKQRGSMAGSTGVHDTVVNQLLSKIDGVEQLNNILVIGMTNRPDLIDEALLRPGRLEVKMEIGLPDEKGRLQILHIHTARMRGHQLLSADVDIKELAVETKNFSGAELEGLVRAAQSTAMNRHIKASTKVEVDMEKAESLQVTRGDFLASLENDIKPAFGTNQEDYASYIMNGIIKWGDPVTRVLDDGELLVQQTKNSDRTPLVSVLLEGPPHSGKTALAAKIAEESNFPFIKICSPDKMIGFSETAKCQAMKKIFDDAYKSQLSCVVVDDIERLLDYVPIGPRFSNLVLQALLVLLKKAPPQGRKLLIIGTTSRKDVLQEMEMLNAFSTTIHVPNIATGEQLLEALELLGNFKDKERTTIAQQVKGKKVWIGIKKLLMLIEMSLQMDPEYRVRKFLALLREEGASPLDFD
Experiment [6] has as its target Human 26S proteasome (Homo sapiens, UniProt P28074). In words: Human 26S proteasome activity assay. In kind it is biochemical. The following applies: 5, 25, or 50 μM; affinity-purified 26S proteasome from Hek293 cells; listed as PPA. The essentials: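 26S proteasome was affinity-purified from HEK293 cells stably expressing tagged Rpn11. Suc-LLVY-AMC (60 μM) then started the reaction. Fluorescence was read every 3 min for 30 min, in sextuplicate.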

Experiment [7] deals with NMS-873 resistant HCT116 cell line harboring A530T p97 mutant (NMS-R). In words: Anti-proliferative assay, NMS-873 resistant HCT116. In kind it is cell-based, human. The following applies: compared with parental HCT116; listed as PPA. The essentials:
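Cells were grown in RPMI1640 or DMEM with 5% FBS and 1% penicillin-streptomycin. Seeding was 750 or 3000 cells/well, set from each line's luminescence–cell-number standard curve. After 24 h, cells got test compound (eight three-fold dilutions) for 48 h at 37 °C, 5% CO2. Viability was read by CellTiter-Glo luminescence. IC50 came from % growth versus DMSO control. Data are mean ± SEM of four replicate experiments.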

Experiment [8] concerns CB-5083 resistant HCT116 cell line harboring D649A, T688A p97 mutant (CB-R). In words: Anti-proliferative assay, CB-5083 resistant HCT116. To be noted: compared with parental HCT116; listed as PPA. The experiment is classed as cell-based, human.
Experiment [9] concerns the target Yeast Cdc48 (Saccharomyces cerevisiae, UniProt P25694). As to the kind of experiment: ATPase activity assay, yeast Cdc48. In kind it is biochemical.
The subject of experiment [10] is TCRα-GFP. In words: TCRα-GFP. The experiment is classed as cell-based, human. The following applies: 10 μM, 60 min or 120 min, cycloheximide, HEK293 cells. The method, boiled down:
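HEK293 cells stably expressing TCRα-GFP were pretreated 1 h with 4 μM MG132, then washed. They were then incubated with 50 μM cycloheximide plus 10 μM test compound, or MG132 as control, for 60 or 120 min before harvest. Lysates were immunoblotted with anti-GFP, with anti-p97 as loading control, and detected by ECL.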

Experiment [11] deals with cancer cell lines. The following applies: cited from earlier work.
For experiment [12], the system named is C522A mutant. To be noted: cited from earlier work.
The test system of experiment [13] is ODD-Luc. The following applies: read-out: Apparent IC50 ODD-Luc; adapted from reference; cited from earlier work.
Experiment [14] concerns Ub^G76V-GFP. To be noted: read-out: Apparent IC50 Ub^G76V-GFP; adapted from reference; cited from earlier work.
Experiment [15] has as its target T1, p97. To be noted: read-out: Apparent IC50 p97; ATPase activity; adapted from reference; cited from earlier work.
Experiment [16] relates to Syk. The following applies: cited from earlier work.
For experiment [17], the target named is C522A-p97 (Homo sapiens, UniProt P55072, C522A). The following applies: cited from earlier work.
Chain of C522A-p97 (P55072 whole entry C522A): as the sequence (P55072 whole entry) above, with C522A counted along it

Chain of T532C-yeast Cdc48 (P25694 whole entry T532C): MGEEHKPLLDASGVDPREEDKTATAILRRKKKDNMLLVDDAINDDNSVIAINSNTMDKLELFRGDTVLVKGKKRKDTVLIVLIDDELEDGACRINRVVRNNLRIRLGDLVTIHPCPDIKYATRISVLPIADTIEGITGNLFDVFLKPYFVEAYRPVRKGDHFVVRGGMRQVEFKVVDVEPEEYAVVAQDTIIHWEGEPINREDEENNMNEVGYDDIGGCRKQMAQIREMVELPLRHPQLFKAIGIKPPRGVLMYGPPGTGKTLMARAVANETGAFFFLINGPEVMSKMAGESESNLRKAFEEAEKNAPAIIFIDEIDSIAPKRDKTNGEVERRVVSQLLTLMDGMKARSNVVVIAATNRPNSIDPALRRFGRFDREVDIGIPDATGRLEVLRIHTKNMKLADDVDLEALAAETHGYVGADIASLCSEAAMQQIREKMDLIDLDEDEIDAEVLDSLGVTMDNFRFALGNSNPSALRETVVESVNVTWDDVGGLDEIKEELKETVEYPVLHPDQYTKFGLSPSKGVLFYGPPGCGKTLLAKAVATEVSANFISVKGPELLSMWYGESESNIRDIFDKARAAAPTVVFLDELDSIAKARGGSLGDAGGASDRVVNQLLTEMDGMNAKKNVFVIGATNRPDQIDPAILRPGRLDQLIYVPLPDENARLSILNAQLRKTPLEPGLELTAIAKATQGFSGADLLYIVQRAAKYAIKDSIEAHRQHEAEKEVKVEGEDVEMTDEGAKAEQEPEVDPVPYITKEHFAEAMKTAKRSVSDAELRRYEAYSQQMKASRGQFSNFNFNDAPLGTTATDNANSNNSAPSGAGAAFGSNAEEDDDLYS
Chain of Yeast Cdc48 (P25694 whole entry): as the sequence (P25694 whole entry T532C) above, with C532T counted along it

`CC(C)(C)n1nc(-c2ccc3ccccc3c2)c2c(N)ncnc21` [Compound 21, 2-Naphthyl pyrazolopyrimidine]: the 50% inhibitory concentration (IC50) in experiment [1] is > 100 µM.
For `O=C(O)/C=C/c1ccc2c(c1)OCO2` [Compound 7], the “Activity in ATPase and Ub^G76V-GFP turnover assays (in words)” value in experiment [2] (summary of Tables 2 and 3) was “complete loss of activity”.
Turning to `CC(C)N1CCN(CCNC2CCN(c3cccc(-c4cc5cc(F)ccc5[nH]4)c3)CC2)CC1` [UPCDC30245], the IC50 in [3] (allosteric p97 inhibitor) was 0.027 µM.
`COc1cccc2c(NCc3ccccc3)nc(-n3c(N)nc4ccccc43)nc12` [ML240]: the IC50 in experiment [3] is ~0.1 µM.
For `CC(C)C[C@@H](C=O)NC(=O)[C@@H](CC(C)C)NC(=O)[C@H](CC(C)C)NC(=O)OCc1ccccc1` [MG132] (Cbz-Leu-[dL]-Leu-aldehyde), the “Reversibility: Ub^G76V-GFP degradation after washout (in words)” value in experiment [4] is on record as “degraded after washing out”.
In the case of `c1ccc(CNc2nc(N3CCOc4ccccc43)nc3c2CCCC3)cc1` [ML241], in experiment [3], the IC50 is ~0.1 µM.
As to `CC(C)(C)n1nc(-c2ccccc2)c2c(N)ncnc21` [Compound 17, 4-amino-1-tert-butyl-3-phenyl pyrazolo[3,4-d]pyrimidine], in experiment [1], the IC50 is > 100 µM.
Consider `C=CC(=O)Nc1ncnc2c1c(-c1ccccc1)nn2C(C)(C)C` [Compound 18, N-(1-(tert-butyl)-3-phenyl-1H-pyrazolo[3,4-d]pyrimidin-4-yl)acrylamide], for which the IC50 in experiment [5] was 100 µM; in experiment [9], 300 µM. For the same molecule, the “NSF less sensitive than p97” value in experiment [5] is “more than 100 fold”. For the same molecule, the “Inhibition of hydrolysis of LLVY-AMC by 26S proteasome (in words)” value in [6] is given as “did not inhibit”. Besides, in experiment [4], the “Reversibility: Ub^G76V-GFP degradation after washout (in words)” value is on record as “irreversibly block degradation”. Besides, in experiment [7], the “Anti-proliferative activity in NMS-R HCT116 (in words)” value is on record as “can inhibit growth”. Moreover, in experiment [8], the “Anti-proliferative activity in CB-R HCT116 (in words)” value is “can inhibit growth”. Moreover, the “Degradation of ERAD substrate TCRα-GFP (in words)” value in experiment [10] is “block degradation”. In addition, in experiment [2], the “Selectivity on wild-type vs. Cys522-mutated p97” value was “up to 100 fold”.
Consider `Cc1ccc(-c2c(C(=O)CF)n(CCCO)c3ncnc(N)c23)cc1` [Compound 5], for which the “Less active than compound 4” value in experiment [2] (in vitro and cell-based p97 assays, summary of Table 1) is on record as 10 fold.
As for `CC(=O)OCC1=C(C)C[C@H]([C@@H](C)[C@H]2CC[C@H]3[C@@H]4C[C@H]5O[C@]56[C@@H](O)C=CC(=O)[C@]6(C)[C@H]4CC[C@]23C)OC1=O` [Withaferin A 27-Acetate], the “Anti-proliferative effects at lower concentration than p97 IC50” value in [11] is 10 fold. The “Inhibition against the C522A mutant (in words)” value in [12] is “didn’t show inhibition”. Besides, the 50% inhibitory concentration (IC50) in experiment [3] (wild-type p97) is 21 µM.
With `O=C(/C=C1\Nc2ccccc2C(=O)N2CCC[C@@H]12)/C=C/c1c[nH]c2ccc(I)cc12` [5’-I-Fuligocandin B], the IC50 in experiment [3] was 7 µM.
On to “3,4-methylenedioxy-β-nitrostyrene [Compound 2]”, for which the values for the IC50 in experiment [13], in experiment [14] and in experiment [15] were 3.9 ± 1 µM, 1.6 ± 0.4 µM and 1.7 ± 0.5 µM, respectively. The “IC50 Syk (in words)” value in experiment [16] was “submicromolar”. The “Activity towards the C522A mutant (in words)” value in experiment [17] is on record as “poor activity”.
As for `CC1CCCC=CC(=O)c2c(O)cc(O)cc2CC(=O)O1` (stereo not shown) [Δ(10,11)-Dehydrocurvularin], the IC50 in [3] (covalent bond with Cys522) was 15.3 ± 9.9 µM.
Consider Oxaspirol B, for which the IC50 in [3] was 31.2 ± 3 µM.

The values above are taken from article PMC7954469 (European journal of medicinal chemistry, 2021).
